Measured values pooled from the literature.
Protocols differ between the studies behind these lines.
Target: Sodium-dependent serotonin transporter (SLC6A4, Homo sapiens, UniProt P31645)

CCc1ccccc1C(=O)Nc1n[nH]c2c(C)c(F)c(C3C(C#N)=C(C)N(C)C(C)=C3C#N)cc12 has an inhibition of -6.24% (ligand displacement; 10 µM).
For CCN(CC)CCCC[C@H](NC(=O)[C@H](CC(C)C)NC(=O)[C@H](C)NC(=O)[C@H](Cc1ccccc1)NC(=O)c1ccc(C(C)(C)C)cc1)C(=O)N[C@@H](CO)C(=O)OC, the inhibition was 5% (ligand displacement; radioligand; 10 µM).
CN(CCN1CCC(OC(=O)Nc2ccccc2-c2ccccc2)CC1)C(=O)c1ccc(CN2CCC(C(N)=O)CC2)cc1 has an inhibition of -1% (ligand displacement; radioligand; 1 µM).
The inhibition of COc1ccc(S(=O)(=O)N2CCCCC2)cc1C is reported as less than 30% (ligand displacement; radioligand; 10 µM).
With C[C@H](C(=O)N[C@H]1COc2ccccc2[C@@H]1S(C)(=O)=O)c1ccc(F)cc1 the inhibition was 11% (transporter uptake; inhibitor; 10 µM).
The inhibition of CC(C)N1CCC[C@H]1CNC(=O)c1cn(C2CCCC2)c(=O)c2c1c1ccccc1n2C is reported as 22% (ligand displacement; radioligand; 10 µM).
C[C@H](NC(=O)Nc1cc2[nH]ncc2c(CO)n1)c1ccccn1 gave an inhibition of -0.787% (cell-free assay; 10 µM).
Clc1ccc2c(C3CCN(CCc4c[nH]c5ccccc45)CC3)c[nH]c2c1 gave an inhibition of 99% (ligand displacement; radioligand; 10 µM).
With c1ccc(C(NCCNC(c2ccccc2)c2ccccc2)c2ccccc2)cc1 the inhibition was 29% (transporter uptake; inhibitor; 10 µM).
With COCc1c(-c2cc3cc(C)cc(OC)c3s2)c2c(N)ncnn2c1CN1CCNC(=O)C1 the inhibition was 3% (ligand displacement; radioligand; 10 µM).
